Our source for the pKB, Ki and Activity values is ChEMBL document CHEMBL1149137, “Synthesis, screening, and molecular modeling of new potent and selective antagonists at the alpha 1d adrenergic receptor” (J Med Chem, 2004).

For assay [1], the target named is T1, Alpha-1D adrenergic receptor (Rattus norvegicus) (UniProt P23944).
T1 sequence (whole entry): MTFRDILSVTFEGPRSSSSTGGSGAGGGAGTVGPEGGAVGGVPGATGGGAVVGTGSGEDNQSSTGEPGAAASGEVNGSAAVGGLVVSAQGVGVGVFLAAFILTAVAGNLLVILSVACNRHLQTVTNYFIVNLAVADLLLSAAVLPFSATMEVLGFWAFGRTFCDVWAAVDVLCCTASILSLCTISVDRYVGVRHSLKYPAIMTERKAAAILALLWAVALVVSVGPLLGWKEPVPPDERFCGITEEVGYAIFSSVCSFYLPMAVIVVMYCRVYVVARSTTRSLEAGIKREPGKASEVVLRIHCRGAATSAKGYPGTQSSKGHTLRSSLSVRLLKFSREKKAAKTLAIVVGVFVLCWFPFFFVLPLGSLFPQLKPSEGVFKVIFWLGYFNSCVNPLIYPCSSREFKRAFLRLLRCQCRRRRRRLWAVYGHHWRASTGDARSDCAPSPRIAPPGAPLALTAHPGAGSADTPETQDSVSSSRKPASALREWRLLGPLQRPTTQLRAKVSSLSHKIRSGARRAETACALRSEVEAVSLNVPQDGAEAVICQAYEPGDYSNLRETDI
Particulars: Aorta.

Assay [2] addresses T2, Alpha-1A adrenergic receptor (Rattus norvegicus) (UniProt P43140).
T2 sequence (whole entry): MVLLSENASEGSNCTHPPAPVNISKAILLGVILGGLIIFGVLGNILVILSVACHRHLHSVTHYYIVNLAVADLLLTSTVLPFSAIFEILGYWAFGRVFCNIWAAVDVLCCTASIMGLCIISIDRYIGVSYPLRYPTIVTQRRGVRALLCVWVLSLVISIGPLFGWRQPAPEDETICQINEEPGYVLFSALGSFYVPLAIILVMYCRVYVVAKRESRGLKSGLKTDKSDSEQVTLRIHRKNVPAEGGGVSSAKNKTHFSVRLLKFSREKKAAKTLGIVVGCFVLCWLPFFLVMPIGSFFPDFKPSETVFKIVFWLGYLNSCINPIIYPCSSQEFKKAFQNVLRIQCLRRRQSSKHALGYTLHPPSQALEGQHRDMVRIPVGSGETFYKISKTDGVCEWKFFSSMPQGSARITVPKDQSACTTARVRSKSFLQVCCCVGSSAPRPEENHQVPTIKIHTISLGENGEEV
Conditions: Vas deferens.

Assay [3] has as its target Alpha-1D adrenergic receptor (Homo sapiens) (UniProt P25100). Nature of the assay: Binding affinity to the adrenergic receptor alpha-1D of cloned human receptor.
The target in assay [4] is T3, 5-hydroxytryptamine receptor 1A (Homo sapiens, UniProt P08908).
T3 sequence (P08908 whole entry): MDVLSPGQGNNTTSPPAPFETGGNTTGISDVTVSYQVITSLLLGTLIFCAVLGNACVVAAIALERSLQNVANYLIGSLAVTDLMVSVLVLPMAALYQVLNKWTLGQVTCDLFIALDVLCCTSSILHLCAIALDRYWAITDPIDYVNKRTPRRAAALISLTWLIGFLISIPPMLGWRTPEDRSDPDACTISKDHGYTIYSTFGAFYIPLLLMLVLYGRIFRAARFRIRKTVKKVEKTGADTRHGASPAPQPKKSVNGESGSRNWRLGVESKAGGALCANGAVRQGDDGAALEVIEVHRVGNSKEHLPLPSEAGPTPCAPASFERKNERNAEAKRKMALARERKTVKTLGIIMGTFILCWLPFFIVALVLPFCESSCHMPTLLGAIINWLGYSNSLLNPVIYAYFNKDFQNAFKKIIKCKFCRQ
Nature of the assay: Binding affinity to human 5-hydroxytryptamine 1A receptor was measured using [3H]-8-hydroxy-2-(di-n-propylamine) tetraline [3H]8-OH-DPAT) as radioligand.

The target in assay [5] is Alpha-1A adrenergic receptor (Homo sapiens) (UniProt P35348). Nature of the assay: In vitro binding affinity towards alpha-1A adrenergic receptor through displacement of [3H]prazosin in cloned human receptor. For orientation: Displacement assays read how much labelled ligand stays bound in the presence of the test substance.
In assay [6] the target is T1, Alpha-1D adrenergic receptor (Rattus norvegicus). Nature of the assay: Fraction involved in salt bridge interactions with Asp3:11 part of the alpha-1D adrenergic receptor. The method, boiled down: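 Comparative models were built on a rhodopsin template and refined by energy minimization and MD. Docking used MCSS, and the value is the fraction of substituted phenylpiperazines forming a salt bridge with receptor Asp3:11.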

Turning to `O=C1CC2(CCCC2)CCN1CCN1CCN(c2cc(Cl)ccc2Cl)CC1`, the pKB (in general, −log10 of the KB, conventionally taken in molar units) in assay [1] is 8.89; in assay [2], 7. For the same molecule, affinity in assay [3] was put at a Ki of 0.11 nM.

`O=C1CC2(CCCC2)CC(=O)N1CCN1CCC(c2ccccc2Cl)CC1`: the Ki (as a rule, the equilibrium dissociation constant of an inhibitor or competing ligand from its target) is 5.25 nM in assay [4], 1.11 nM in assay [3] and 2.01 nM in assay [5].

On to `COc1ccccc1N1CCN(CCN2C=CC3(CCCC3)CC2=O)CC1`, for which the Ki in assay [4] is 3.84 nM; in assay [3], 3.15 nM; in assay [5], 29.2 nM.

On to `O=C1CC2(CCCCC2)CC(=O)N1CCN1CCN(c2ccccc2Cl)CC1`, for which the Ki stood at 20 nM in assay [4], 2.88 nM in assay [3] and 422 nM in assay [5].

On to `O=C1CC2(C=CN1CCN1CCN(c3ccccc3Cl)CC1)CCCC2`, for which the Ki amounted to 9.38 nM in assay [4], 0.84 nM in assay [3] and 53.9 nM in assay [5].

`O=C1CC2(CCCC2)CC(=O)N1CCCCN1CCN(c2cc(Cl)ccc2Cl)CC1`: the Ki in assay [4] came out at 26.1 nM; in assay [3], 0.67 nM; in assay [5] it was 1.81 nM.

Take `COc1ccccc1OCCN(C)CCN1C(=O)CC2(CCCC2)CC1=O`: the Ki in assay [4] is 259 nM; in assay [3] it was 18.2 nM; in assay [5], greater than 1000 nM.

Consider `Cc1ccc(Cl)cc1N1CCN(CCN2C(=O)CC3(CCCC3)CC2=O)CC1`, for which the Ki in assay [4] was found to be 135 nM; in assay [3], 0.37 nM; in assay [5], 190 nM.

On to `COc1ccccc1N1CCN(CCN2C(=O)CC3(CCN(Cc4ccccc4)CC3)CC2=O)CC1`, for which the figures for the Ki in assay [4], in assay [3] and in assay [5] were greater than 1000 nM, 35.1 nM and 294 nM, respectively.

As for `O=C1CC2(CCCC2)CC(=O)N1CCN1CCN(c2cc(Cl)ccc2Cl)CC1`, the Activity in assay [6] stood at 0.4. For the same molecule, in assay [1], the pKB is 8.99. For the same molecule, the affinity in assay [3] corresponds to a Ki of 0.13 nM.

`O=C1CC2(CCCC2)CCN1CCN1CCN(c2ccccc2Cl)CC1`: the Ki was 1.06 nM in assay [4], 0.54 nM in assay [3] and 87.5 nM in assay [5].

Regarding `Cc1ccccc1N1CCN(CCN2C(=O)CC3(CCCC3)CC2=O)CC1`, the Ki in assay [4] stood at 25.4 nM; in assay [3], 2.16 nM; in assay [5] it was 584 nM.

For the molecule `O=C1CC2(CCCC2)CC(=O)N1CCN1CCN(c2ccccc2Cl)CC1`, the Ki turned out to be 4.24 nM in assay [4], 0.83 nM in assay [3] and 552 nM in assay [5].

`COc1ccccc1N1CCN(CCN2C(=O)CC3(CCCC3)CC2=O)CC1` [BMY-7378]: the Ki in assay [4] came to 0.8 nM. Also, the Activity in assay [6] came to 0.3.

In the case of `COc1cccc(N2CCN(CCN3C(=O)CC4(CCCC4)CC3=O)CC2)c1`, the Ki in assay [4] was 13.4 nM; in assay [3], 54.3 nM; in assay [5], greater than 1000 nM.
